Laboratory results published in ChEMBL document CHEMBL1275598, “In vitro activity of ceftaroline against community-associated methicillin-resistant, vancomycin-intermediate, vancomycin-resistant, and daptomycin-nonsusceptible Staphylococcus aureus isolates” (2010).

Tests used:
Staphylococcus aureus [1] = assay: Antimicrobial activity against vancomycin resistant Staphylococcus aureus VRS-1 expressing SCCmec type 2 element by microdilution method in presence of 50 mg/L calcium; format: functional
Summary of the method: (§1)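 Broth microdilution per CLSI in cation-adjusted Mueller-Hinton broth supplemented with calcium to 50 mg/liter final. Antibiotic powders were reconstituted per CLSI. The MIC was read visually as the lowest drug concentration with no visible growth. S. aureus ATCC 29213 and E. faecalis ATCC 29212 served as control strains.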

Staphylococcus aureus [2] = assay: Antimicrobial activity against vancomycin resistant Staphylococcus aureus VRS-2 expressing SCCmec type 2 element by microdilution method in presence of 50 mg/L calcium
Staphylococcus aureus [3] = assay: Antimicrobial activity against vancomycin resistant Staphylococcus aureus VRS-3 expressing SCCmec type 4 element by microdilution method in presence of 50 mg/L calcium
Staphylococcus aureus [4] = assay: Antimicrobial activity against vancomycin resistant Staphylococcus aureus VRS-5 expressing SCCmec type 2 element by microdilution method in presence of 50 mg/L calcium
Staphylococcus aureus [5] = assay: Antimicrobial activity against vancomycin resistant Staphylococcus aureus VRS-6 expressing SCCmec type 2 element by microdilution method in presence of 50 mg/L calcium; format: functional; summary of the method: as §1
Staphylococcus aureus [6] = assay: Antimicrobial activity against vancomycin resistant Staphylococcus aureus VRS-7 expressing SCCmec element by microdilution method in presence of 50 mg/L calcium; format: functional; summary of the method: as §1
Staphylococcus aureus [7] = assay: Antimicrobial activity against vancomycin resistant Staphylococcus aureus VRS-8 expressing SCCmec element by microdilution method in presence of 50 mg/L calcium
Staphylococcus aureus [8] = assay: Antimicrobial activity against community-acquired methicillin-resistant Staphylococcus aureus by microdilution method in presence of 50 mg/L calcium; format: functional
Summary of the method: (§2)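 Daptomycin MIC by CLSI broth microdilution in cation-adjusted Mueller-Hinton broth, supplemented with calcium to a final 50 mg/liter. Read visually as the lowest concentration with no visible growth. ATCC 29213 and E. faecalis ATCC 29212 served as controls. CA-MRSA and DNSSA isolates came from patients at the study hospital; VISA isolates came from NARSA.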

Staphylococcus aureus [9] = assay: Antimicrobial activity against community-acquired methicillin-resistant Staphylococcus aureus assessed as susceptible isolates by microdilution method in presence of 50 mg/L calcium; format: functional
Summary of the method: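 Daptomycin MICs by CLSI broth microdilution in cation-adjusted Mueller-Hinton broth with calcium added to a final 50 mg/liter, read visually. Percentage susceptible among 92 CA-MRSA isolates assigned by CLSI breakpoints.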

Staphylococcus aureus [10] = assay: Bactericidal activity against vancomycin-resistant Staphylococcus aureus assessed as antibiotic concentration that reduced the number of viable cells by =>99.9% by colony count method in presence of 50 mg/L calcium; format: functional
Summary of the method: (§3)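 MBC per CLSI following microdilution in cation-adjusted Mueller-Hinton broth with calcium added to 50 mg/liter final. Defined as the concentration giving ≥99.9% reduction in viable cells, judged from colony counts of the growth control well against Pearson rejection-value tables.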

Staphylococcus aureus [11] = assay: Bactericidal activity against community-acquired methicillin-resistant Staphylococcus aureus assessed as antibiotic concentration that reduced the number of viable cells by =>99.9% by colony count method in presence of 50 mg/L calcium; format: functional; summary of the method: as §3
Staphylococcus aureus [12] = assay: Antimicrobial activity against vancomycin-resistant Staphylococcus aureus assessed as susceptible isolates by microdilution method in presence of 50 mg/L calcium; format: functional; summary of the method: as §1
Staphylococcus aureus [13] = assay: Antimicrobial activity against daptomycin-nonsusceptible Staphylococcus aureus by microdilution method in presence of 50 mg/L calcium; format: functional; summary of the method: as §2
Staphylococcus aureus [14] = assay: Antimicrobial activity against daptomycin-nonsusceptible Staphylococcus aureus assessed as susceptible isolates by microdilution method in presence of 50 mg/L calcium; format: functional
Summary of the method: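 Broth microdilution MIC per CLSI in cation-adjusted Mueller-Hinton broth, with calcium added to a final 50 mg/liter for daptomycin testing. MIC is the lowest drug concentration with no visible growth, read by eye. Percent susceptible was assigned from CLSI breakpoints. S. aureus ATCC 29213 and E. faecalis ATCC 29212 served as control strains.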

Staphylococcus aureus [15] = assay: Antimicrobial activity against vancomycin-resistant Staphylococcus aureus by microdilution method in presence of 50 mg/L calcium; format: functional; summary of the method: as §1
Staphylococcus aureus [16] = assay: Bactericidal activity against daptomycin-nonsusceptible Staphylococcus aureus assessed as antibiotic concentration that reduced the number of viable cells by =>99.9% by colony count method in presence of 50 mg/L calcium; format: functional; summary of the method: as §3
Staphylococcus aureus [17] = assay: Antimicrobial activity against vancomycin intermediate Staphylococcus aureus NRS-3 expressing SCCmec type 2 element by microdilution method in presence of 50 mg/L calcium; format: functional; summary of the method: as §2
Staphylococcus aureus [18] = assay: Antimicrobial activity against vancomycin intermediate Staphylococcus aureus NRS-4 expressing SCCmec type 2 element by microdilution method in presence of 50 mg/L calcium; format: functional; summary of the method: as §2
Staphylococcus aureus [19] = assay: Antimicrobial activity against vancomycin intermediate Staphylococcus aureus NRS-17 expressing SCCmec type 2 element by microdilution method in presence of 50 mg/L calcium; format: functional; summary of the method: as §2
Staphylococcus aureus [20] = assay: Antimicrobial activity against vancomycin intermediate Staphylococcus aureus NRS-18 expressing SCCmec type 2 element by microdilution method in presence of 50 mg/L calcium; format: functional; summary of the method: as §2
Staphylococcus aureus [21] = assay: Antimicrobial activity against vancomycin intermediate Staphylococcus aureus NRS-19 expressing SCCmec type 2 element by microdilution method in presence of 50 mg/L calcium; format: functional; summary of the method: as §2
Staphylococcus aureus [22] = assay: Antimicrobial activity against vancomycin intermediate Staphylococcus aureus NRS-22 expressing SCCmec type 2 element by microdilution method in presence of 50 mg/L calcium; format: functional; summary of the method: as §2
Staphylococcus aureus [23] = assay: Antimicrobial activity against vancomycin intermediate Staphylococcus aureus NRS-24 expressing SCCmec type 2 element by microdilution method in presence of 50 mg/L calcium; format: functional; summary of the method: as §2
Staphylococcus aureus [24] = assay: Antimicrobial activity against vancomycin intermediate Staphylococcus aureus NRS-26 expressing SCCmec type 2 element by microdilution method in presence of 50 mg/L calcium; format: functional; summary of the method: as §2
Staphylococcus aureus [25] = assay: Antimicrobial activity against vancomycin intermediate Staphylococcus aureus NRS-27 expressing SCCmec type 2 element by microdilution method in presence of 50 mg/L calcium; format: functional; summary of the method: as §2
Staphylococcus aureus [26] = assay: Antimicrobial activity against vancomycin intermediate Staphylococcus aureus NRS-68 expressing SCCmec type 2 element by microdilution method in presence of 50 mg/L calcium; format: functional; summary of the method: as §2
Staphylococcus aureus [27] = assay: Antimicrobial activity against vancomycin intermediate Staphylococcus aureus NRS-118 expressing SCCmec type 1 element by microdilution method in presence of 50 mg/L calcium; format: functional; summary of the method: as §2
Staphylococcus aureus [28] = assay: Antimicrobial activity against vancomycin intermediate Staphylococcus aureus NRS-126 expressing SCCmec type 2 element by microdilution method in presence of 50 mg/L calcium; format: functional; summary of the method: as §2
Staphylococcus aureus [29] = assay: Antimicrobial activity against vancomycin intermediate Staphylococcus aureus NRS-402 expressing SCCmec type 2 element by microdilution method in presence of 50 mg/L calcium; format: functional; summary of the method: as §2
Staphylococcus aureus [30] = assay: Antimicrobial activity against vancomycin intermediate Staphylococcus aureus NRS-403 expressing SCCmec type 2 element by microdilution method in presence of 50 mg/L calcium; format: functional; summary of the method: as §2
Staphylococcus aureus [31] = assay: Antimicrobial activity against vancomycin intermediate Staphylococcus aureus NRS-404 expressing SCCmec type 2 element by microdilution method in presence of 50 mg/L calcium; format: functional; summary of the method: as §2

In the case of CCCCCCCCCC(=O)N[C@@H](Cc1c[nH]c2ccccc12)C(=O)N[C@H](CC(N)=O)C(=O)N[C@@H](CC(=O)O)C(=O)N[C@@H]1C(=O)NCC(=O)N[C@@H](CCCN)C(=O)N[C@@H](CC(=O)O)C(=O)N[C@H](C)C(=O)N[C@@H](CC(=O)O)C(=O)NCC(=O)N[C@H](CO)C(=O)N[C@@H]([C@H](C)CC(=O)O)C(=O)N[C@@H](CC(=O)c2ccccc2N)C(=O)O[C@@H]1C, the MIC (Staphylococcus aureus [1]) is reported as 1 µg/mL, the MIC (Staphylococcus aureus [2]) is reported as 0.5 µg/mL and the MIC (Staphylococcus aureus [3]) is reported as 0.5 µg/mL. The MIC (Staphylococcus aureus [4]) was 0.5 µg/mL, the MIC (Staphylococcus aureus [5]) was 1 µg/mL and the MIC (Staphylococcus aureus [6]) was 1 µg/mL. For the same compound, the MIC (Staphylococcus aureus [7]) was 0.5 µg/mL, the MIC50 (Staphylococcus aureus [8]) was 0.5 µg/mL and the MIC90 (Staphylococcus aureus [8]) was 1 µg/mL. The Activity (Staphylococcus aureus [9]) was 100%, the MBC50 (Staphylococcus aureus [10]) was 1 µg/mL and the MBC90 (Staphylococcus aureus [10]) was 1 µg/mL. It also gave an MBC (Staphylococcus aureus [10]; Staphylococcus aureus) of 0.5 µg/mL, an MBC50 (Staphylococcus aureus [11]) of 0.5 µg/mL and an MBC90 (Staphylococcus aureus [11]) of 1 µg/mL. For the same compound, the MBC (Staphylococcus aureus [11]; Staphylococcus aureus) was 0.25 µg/mL, the Activity (Staphylococcus aureus [12]) was 100% and the MIC (Staphylococcus aureus [13]) was 4 µg/mL. For the same compound, the MIC50 (Staphylococcus aureus [13]) was 4 µg/mL, the Activity (Staphylococcus aureus [14]) was 0% and the MIC (Staphylococcus aureus [15]) was 0.5 µg/mL. For the same compound, the MIC50 (Staphylococcus aureus [15]) was 0.5 µg/mL, the MIC90 (Staphylococcus aureus [15]) was 1 µg/mL and the MBC (Staphylococcus aureus [16]) was 4 µg/mL. The MBC50 (Staphylococcus aureus [16]) was 8 µg/mL, the MBC (Staphylococcus aureus [16]; Staphylococcus aureus, read-out: MBC) was 5.94 µg/mL and the MIC (Staphylococcus aureus [17]) was 4 µg/mL. It also gave an MIC (Staphylococcus aureus [18]) of 1 µg/mL, an MIC (Staphylococcus aureus [19]) of 4 µg/mL and an MIC (Staphylococcus aureus [20]) of 1 µg/mL. It also gave an MIC (Staphylococcus aureus [21]) of 2 µg/mL, an MIC (Staphylococcus aureus [22]) of 2 µg/mL and an MIC (Staphylococcus aureus [23]) of 2 µg/mL. For the same compound, the MIC (Staphylococcus aureus [24]) was 4 µg/mL, the MIC (Staphylococcus aureus [25]) was 1 µg/mL and the MIC (Staphylococcus aureus [26]) was 1 µg/mL. It also gave an MIC (Staphylococcus aureus [27]) of 4 µg/mL, an MIC (Staphylococcus aureus [28]) of 2 µg/mL and an MIC (Staphylococcus aureus [29]) of 8 µg/mL. For the same compound, the MIC (Staphylococcus aureus [30]) was 2 µg/mL and the MIC (Staphylococcus aureus [31]) was 2 µg/mL.
